DAGLB inh: DAGLB lipase inhibitors, primary screen, biochemical, fluorescence, HTS; HEK293T DAGLB membrane lysate, EnzChek fluorogenic substrate; Diacylglycerol lipase-beta (Homo sapiens), Q8NCG7; 340,000 compounds, 0.059% hits; inhibition, % at 5.17 µM; in the data active means inhibition above about 34%
HTRA1 inh: HTRA1 serine protease inhibitors, primary screen, biochemical, fluorescence polarization, HTS. Q92743. recombinant HTRA1, FP-rhodamine activity-based probe. inhibition, % at 5.96 µM. 340,000 compounds, 0.5% hits. AID 504803, 2011; in the data active means inhibition above about 36%
Target sequence (Q92743 whole entry, looked up): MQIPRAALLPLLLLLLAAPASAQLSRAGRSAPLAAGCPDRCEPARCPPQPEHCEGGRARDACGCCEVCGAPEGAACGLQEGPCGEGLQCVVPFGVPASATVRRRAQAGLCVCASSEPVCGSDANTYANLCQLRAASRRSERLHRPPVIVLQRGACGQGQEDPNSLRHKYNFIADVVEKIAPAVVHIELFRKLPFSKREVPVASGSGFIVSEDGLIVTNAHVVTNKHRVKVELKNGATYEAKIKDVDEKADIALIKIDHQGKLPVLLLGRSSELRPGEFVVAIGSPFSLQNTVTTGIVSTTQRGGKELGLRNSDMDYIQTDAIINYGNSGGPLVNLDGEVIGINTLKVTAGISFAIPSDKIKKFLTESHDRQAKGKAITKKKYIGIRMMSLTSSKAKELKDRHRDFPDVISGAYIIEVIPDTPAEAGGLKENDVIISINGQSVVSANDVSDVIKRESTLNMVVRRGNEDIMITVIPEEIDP
TCR-CD3 inh: inhibitors of human TCR-CD3 interaction, primary screen, biochemical, fluorescence, TAMRA-labeled TCR probe; AID 651800, 2012; 360,000 compounds, 0.37% hits; inhibition, % at 9.4 µM; in the data active means inhibition above about 19%;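 further: recombinant mutant TCR 2C K166C tagged with TAMRA read by polarization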
SIAE primary: human SIAE inhibitors, primary screen, biochemical, fluorescence polarization, FP-Rh probe, 1536-well HTS; inhibition, % at 9.66 µM; Sialate O-acetylesterase (Homo sapiens), Q9HAT2; 370,000 compounds, 0.69% hits; SIAE FP-Rh probe binding;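 active means inhibition above a cutoff: mean of compounds within the control limits plus 3 SD of those, cut at about 17% in these data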
ABHD4 inh: ABHD4 inhibitors, primary screen, biochemical, fluorescence polarization, mouse; purified mABHD4, FP-Rh probe fluorescence polarization; inhibition, % at 8.92 µM; 370,000 compounds, 0.54% hits; (Lyso)-N-acylphosphatidylethanolamine lipase (Mus musculus), Q8VD66;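 active means inhibition exceeding the mean over every tested compound plus 3 SD, cut at about 30% in these data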
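Assay system: Wild-type mouse ABHD4 protein | Medium: HEPES pH 7.0 buffer, 150 mM NaCl, 0.01% Pluronic F-127 | Incubation: Enzyme–compound pre-incubation 45 min, then probe 60 min, both 25 °C | Technique: Fluorescence polarization with parallel and perpendicular emission, 525/598 nm | Evaluation: % inhibition of FP-Rh probe binding versus controls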
HTRA1 inh conf: HTRA1 protease inhibitors, retest, confirmation, biochemical, fluorescence polarization; shares compounds with HTRA1 inh; recombinant HTRA1, FP-rhodamine activity-based probe; inhibition, % at 5.96 µM; 1,600 compounds, 66% hits;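 active means mean inhibition over three repeats above a set limit taken from the earlier primary screen, cut at about 37% in these data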;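 further: inhibitors block probe binding so polarization drops and inhibition rises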
Large screens that a line does not name were inactive (follow-up assays come after a bar, where shown). Hits are enriched below; roughly 1.6% of the tested compounds scored in any of these assays.

COC[C@H]1CCCN1c1cccc2c1S(=O)(=O)N(C1CC1)CC[C@@H](C)O2	none (no result: DAGLB inh, HTRA1 inh, TCR-CD3 inh)
O=C(CSc1nc2ccccc2nc1N1CCCCC1)N1CCN(S(=O)(=O)c2cc(Cl)ccc2Cl)CC1	none (no result: DAGLB inh, HTRA1 inh, TCR-CD3 inh)
CN1/C(=C\C=O)C(C)(C)c2ccccc21	none
O=C(Oc1c(Cl)cc(Cl)c2cccnc12)c1ccco1	HTRA1 inh 59 | HTRA1 inh conf 54
CN(C)c1ccc(NC(=O)CSCc2nc3c(nnn3Cc3ccc(F)cc3)c(=O)[nH]2)cc1	HTRA1 inh 37.9 (no result: TCR-CD3 inh, SIAE primary, ABHD4 inh) | HTRA1 inh conf inactive
Cc1ccc(NC(=S)NNc2ncc(C(F)(F)F)cc2Cl)cc1	HTRA1 inh 37.7 | HTRA1 inh conf inactive
Cc1cccc(C)c1NC(=O)CNC(=O)c1c(C)nn(-c2ccccc2)c1Cl	none
CC(=O)OC(C)C1C2=C(C(=O)CC1(C)O)C(=O)c1c(ccc(-c3ccc4c(c3O)C(=O)C3=C(C4=O)C(C(C)OC(C)=O)C(C)(O)CC3=O)c1O)C2=O (stereo not drawn)	HTRA1 inh 48, ABHD4 inh 47 | HTRA1 inh conf 87
COc1ccc(-c2cc(C(=O)N(C3CCCCC3)C3CCCCC3)no2)cc1	none (no result: DAGLB inh, HTRA1 inh, TCR-CD3 inh)
CCCCC(=O)NC(c1ccc(N(C)C)cc1)c1ccc2cccnc2c1O (stereo not drawn)	HTRA1 inh 46.4 | HTRA1 inh conf 61.0
O=C(NC(=S)Nc1cccc(S(=O)(=O)NC2=NCCC2)c1)c1cc(-c2ccco2)nc2ccccc12	none
O=C(Nc1ccc(Nc2ccccc2)cc1)c1ccco1	HTRA1 inh 38.4 | HTRA1 inh conf inactive
COc1ccccc1NCc1nc2ccccc2n1C	none (no result: DAGLB inh, HTRA1 inh, TCR-CD3 inh)
O=C1CCC[C@H]2[C@@H](Cc3ccccc3)[C@@H](O)CC[C@]23CCCN13	none (no result: DAGLB inh, HTRA1 inh, TCR-CD3 inh)
C/C(=N\NC(=O)c1cc2ccccc2cc1O)c1ccc2c(c1)OCO2	HTRA1 inh 42 | HTRA1 inh conf inactive
CCN(CC)c1ccc(C(NC(=O)C(C)C)c2ccc3cccnc3c2O)cc1 (stereo not drawn)	HTRA1 inh 56.2 | HTRA1 inh conf 61.0
CN(Cc1ccccc1)C(=O)c1cccc(NC(=O)Cc2cccc(NC(=O)C3CCN(C(=O)CCc4ccccc4)CC3)c2)c1	none (no result: DAGLB inh, HTRA1 inh)
CCC(C)Nc1ccc(NC(C)CC)cc1 (stereo not drawn)	HTRA1 inh 66.9 (no result: TCR-CD3 inh, SIAE primary, ABHD4 inh) | HTRA1 inh conf 75.5
COc1cc2c(cc1OC)C(=O)C(Br)CC2 (stereo not drawn)	HTRA1 inh 42 (no result: TCR-CD3 inh, SIAE primary, ABHD4 inh) | HTRA1 inh conf inactive
O=C1/C(=C\c2cccc(O)c2O)SC(=S)N1Cc1ccccc1	HTRA1 inh 54 | HTRA1 inh conf 65
Cc1cccc(OCC(C)CN2CCC(C(O)(c3ccccc3)c3ccccc3)CC2)c1 (stereo not drawn)	none (no result: DAGLB inh, HTRA1 inh, TCR-CD3 inh)
COc1ccccc1NC(=S)OC1CCC12CCC(c1ccccc1)CC2 (stereo not drawn)	none (no result: DAGLB inh, HTRA1 inh, TCR-CD3 inh)
C=CCn1c(SCC(=O)c2ccc(OC)cc2)nnc1-c1cc2cccc(OC)c2o1	none
COc1ccccc1C(=O)N1CCN(C(=O)[C@@H](Cc2ccccc2)NC(=O)[C@H]2O[C@@H](n3ccc(=O)[nH]c3=O)[C@H](O)[C@@H]2O)CC1	none (no result: DAGLB inh, HTRA1 inh)
O=C1CC(Nc2ccc(N3CCOCC3)cc2)C(=O)N1c1cccc(C(F)(F)F)c1 (stereo not drawn)	HTRA1 inh 61 (no result: TCR-CD3 inh, SIAE primary, ABHD4 inh) | HTRA1 inh conf inactive
COCc1cc(C)nc(SCC(=O)c2ccc(O)c(O)c2)c1C#N	HTRA1 inh 61 | HTRA1 inh conf 50
CC(=O)NC(C)c1cc(Cl)c2cccnc2c1O (stereo not drawn)	HTRA1 inh 41.0 | HTRA1 inh conf 51.5
Cc1ccc(C(NC(=O)C(C)C)c2cc([N+](=O)[O-])c3cccnc3c2O)cc1 (stereo not drawn)	HTRA1 inh 37.0 | HTRA1 inh conf 65.2
CN=c1scc(-c2ccc(F)cc2)n1/N=C/c1ccc(O)c(O)c1	HTRA1 inh 64, ABHD4 inh 33 | HTRA1 inh conf 69
COc1ccc(CCN2CCC(CN3C(=S)NC[C@@H]3Cc3ccccc3)CC2)cc1OC	none (no result: DAGLB inh, HTRA1 inh)
O=C(Oc1ccc(Cl)c2cccnc12)c1cccnc1	HTRA1 inh 71 | HTRA1 inh conf 82
C[C@H]1CN([C@@H](C)CO)C(=O)CCCn2cc(nn2)CO[C@@H]1CN(C)S(=O)(=O)c1cn(C)cn1	none (no result: DAGLB inh, HTRA1 inh)
CCCCCCCCN1C(=O)N2Cc3ccccc3C2CS1(=O)=O (stereo not drawn)	none (no result: DAGLB inh, HTRA1 inh, TCR-CD3 inh)
O=S1(=O)Nc2c(ccc3cccnc23)-c2ccccc21	HTRA1 inh 36 (no result: TCR-CD3 inh, SIAE primary, ABHD4 inh) | HTRA1 inh conf inactive
Cc1cccc(-c2cccc3c4c([nH]c23)[C@@H]2C[C@H](N(C)C(=O)c3ccco3)[C@H]([C@H](C)O)CN2CC4)c1	none (no result: DAGLB inh, HTRA1 inh, TCR-CD3 inh)
O=c1cc(CN2CCN(Cc3ccccc3)CC2)c2ccc(O)c(O)c2o1	HTRA1 inh 61 | HTRA1 inh conf 70
CCc1noc(C)c1C(=O)Oc1ccc(N(C)S(=O)(=O)c2ccccc2)cc1	HTRA1 inh 36.4 | HTRA1 inh conf inactive
COC(=O)[C@]12C[C@H](CC(=O)N3CCC(c4ccccc4)CC3)C(=O)N(CCc3ccc(OC)c(OC)c3)C1=C[C@H](C(C)C)O[C@@H]2C1CC1	none (no result: DAGLB inh, HTRA1 inh, TCR-CD3 inh)
CCOc1ccc(NC(=O)CN(C)C(=O)c2c(C)nn(-c3ccc(F)cc3)c2Cl)cc1OCC	none
O=C1OC(Nc2ncccn2)c2ccccc21 (stereo not drawn)	none
CCCCC(=O)NC(c1ccccc1OC)c1ccc2cccnc2c1O (stereo not drawn)	HTRA1 inh 59.6 | HTRA1 inh conf 52.1
CCCCCCCCCCCCCCCC[N+](C)(C)Cc1ccc(F)cc1	HTRA1 inh 64.0, ABHD4 inh 43.9 | HTRA1 inh conf 63.6
FC(F)(F)c1cnc(NNC(=S)Nc2ccc(Cl)cc2)c(Cl)c1	HTRA1 inh 49.2 | HTRA1 inh conf 53.5
Cn1c(/C=N/Nc2nc3ccccc3[nH]2)nc2ccccc21	HTRA1 inh 36 | HTRA1 inh conf 44
COc1ccc(-c2nn(-c3ccccc3)cc2/C=N/N2C(=O)CSC2=S)cc1	HTRA1 inh 67.9 | HTRA1 inh conf 53.3
Cc1n[nH]c(=O)c2c(NC(=O)CSc3nc4ccccc4c(=O)n3CCCO)oc(C)c12	HTRA1 inh 38 | HTRA1 inh conf inactive
COC(=O)C1=C(O)/C(=C\c2ccc(CNC(=O)C(=O)Nc3ccc(C)cc3)o2)N=C1C	HTRA1 inh 45.1 | HTRA1 inh conf inactive
O=C([C@@H]1C[C@H]1c1ccccc1)N1CC[C@H]2[C@H](CCCN2Cc2ccc(F)cc2)C1	none (no result: DAGLB inh, HTRA1 inh, TCR-CD3 inh)
CCCC(=O)NC(c1ccc(C)cc1)c1ccc2cccnc2c1O (stereo not drawn)	HTRA1 inh 45.4 (no result: TCR-CD3 inh, SIAE primary, ABHD4 inh) | HTRA1 inh conf 58.4
CCCC(=O)NC(c1ccc(Cl)cc1Cl)c1ccc2cccnc2c1O (stereo not drawn)	HTRA1 inh 53.0 | HTRA1 inh conf 56.0
C[C@@H]1CN([C@H](C)CO)C(=O)c2cc(NC(=O)Nc3ccccc3)ccc2O[C@@H](C)CCCCO[C@H]1CN(C)S(=O)(=O)c1ccc(F)cc1	none (no result: DAGLB inh, HTRA1 inh, TCR-CD3 inh)
C[C@@H]1NS(=O)(=O)c2ccc(F)cc2O[C@@H]1c1ccccc1	none (no result: DAGLB inh, HTRA1 inh)
O=C(OCCCN1CCC2(CCCCC2)C1=O)c1ccccc1	none (no result: DAGLB inh, HTRA1 inh, TCR-CD3 inh)
